{"source": "paper PMC5291243", "about": "(Nucleic Acids Research, 2016)", "key": {"ING1 PHD finger [1]": {"biological_target": "ING1 PHD finger (UniProt Q9UK53)", "assay": "in vitro peptide binding, probably NMR titration", "settings": "reference: H3K4me3 peptide (reference implied); sites T3,T6"}, "[2]": {"biological_target": "DIDO PHD finger (aa 260–325) (UniProt Q9BTC0)", "sequence (Q9BTC0 260-325)": "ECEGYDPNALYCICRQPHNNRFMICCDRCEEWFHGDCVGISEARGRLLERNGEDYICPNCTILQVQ", "assay": "other fluorescence titration"}, "BPTF PHD finger [3]": {"biological_target": "BPTF PHD finger (UniProt Q12830)", "assay": "histone peptide microarray", "settings": "reference: H3K4me3 peptide"}, "DIDO PHD finger [4]": {"biological_target": "DIDO PHD finger (UniProt Q9BTC0)", "assay": "histone peptide microarray", "settings": "reference: H3K4me3 peptide"}, "ING1 PHD finger [5]": {"biological_target": "ING1 PHD finger (UniProt Q9UK53)", "assay": "histone peptide microarray", "settings": "reference: H3K4me3 peptide"}, "PHF8 PHD finger [6]": {"biological_target": "PHF8 PHD finger (UniProt Q9UPP1)", "assay": "histone peptide microarray", "settings": "reference: H3K4me3 peptide"}, "Rag2 PHD finger [7]": {"biological_target": "Rag2 PHD finger (UniProt P21784)", "assay": "histone peptide microarray", "settings": "reference: H3K4me3 peptide"}, "Taf3 PHD finger [8]": {"biological_target": "Taf3 PHD finger (UniProt Q5HZG4)", "assay": "histone peptide microarray", "settings": "reference: H3K4me3 peptide"}, "BPTF PHD finger [9]": {"biological_target": "BPTF PHD finger (UniProt Q12830)", "assay": "biotin-peptide pull-down of GST-reader, anti-GST blot", "settings": "reference: H3K4me3 peptide; sites T3"}, "DIDO PHD finger [10]": {"biological_target": "DIDO PHD finger (UniProt Q9BTC0)", "assay": "biotin-peptide pull-down of GST-reader, anti-GST blot", "settings": "reference: H3K4me3 peptide; sites T3"}, "ING1 PHD finger [11]": {"biological_target": "ING1 PHD finger (UniProt Q9UK53)", "assay": "biotin-peptide pull-down of GST-reader, anti-GST blot", "settings": "reference: H3K4me3 peptide; sites T3"}, "[12]": {"biological_target": "KDM4A double Tudor domain (DTD) (UniProt O75164)", "assay": "biotin-peptide pull-down of GST-reader, anti-GST blot", "settings": "reference: H3K4me3 peptide; sites T3"}, "PHF8 PHD finger [13]": {"biological_target": "PHF8 PHD finger (UniProt Q9UPP1)", "assay": "biotin-peptide pull-down of GST-reader, anti-GST blot", "settings": "reference: H3K4me3 peptide; sites T3"}, "Rag2 PHD finger [14]": {"biological_target": "Rag2 PHD finger (UniProt P21784)", "assay": "biotin-peptide pull-down of GST-reader, anti-GST blot", "settings": "reference: H3K4me3 peptide"}, "Taf3 PHD finger [15]": {"biological_target": "Taf3 PHD finger (UniProt Q5HZG4)", "assay": "biotin-peptide pull-down of GST-reader, anti-GST blot", "settings": "reference: H3K4me3 peptide; sites T3"}, "ING1 PHD finger [16]": {"biological_target": "T1, ING1 PHD finger (Homo sapiens, UniProt Q9UK53)", "T1 sequence (Q9UK53 200-279 isoform Q9UK53-2)": "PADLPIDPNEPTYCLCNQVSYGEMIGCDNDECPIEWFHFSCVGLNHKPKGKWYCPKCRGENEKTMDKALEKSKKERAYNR", "assay": "1H,15N HSQC NMR titration", "assay_type": "binding", "settings": "298K, peptide aa 1–12 of H3"}, "RPE-1 cells": {"tested_on": "RPE-1 cells", "assay": "Confocal fluorescence microscopy of Haspin inhibitor-treated RPE-1 cells", "assay_type": "cell-based", "settings": "24 h", "outline": "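RPE-1 cells were grown on glass coverslips in DMEM/F12 with 10% FCS to 70% confluence. They were treated 24 h with the Haspin inhibitor from a 500 μM DMSO stock; controls got solvent only. Cells were fixed in 4% formaldehyde, permeabilized in 0.5% Triton X-100, and immunostained for DIDO, ING1 and H3K4me3, with DAPI counterstain. Single confocal layers were imaged with sequential excitation.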"}, "[17]": {"biological_target": "T2, PHF8 PHD finger (aa 37–106) (UniProt Q9UPP1 37-106, uniformly 15N-labelled for NMR)", "T2 sequence (looked up)": "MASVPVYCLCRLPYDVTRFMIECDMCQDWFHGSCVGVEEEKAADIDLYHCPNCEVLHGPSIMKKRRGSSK", "assay": "other fluorescence titration"}}, "note": "Non-standard residues stand in square brackets, D forms with d. No end group written: not given here. Lys(Me3) = C[N+](C)(C)CCCC[C@H](N)C(=O)O; pT = C[C@@H](OP(=O)(O)O)[C@H](N)C(=O)O", "data": [{"molecule": "histone H3 (from UniProt P68431) H3T3phK4me3T6ph peptide", "values": [{"measurement": "binding against the reference", "setting": "ING1 PHD finger [1]", "result": "weaker"}]}, {"molecule": "H3K4me3 peptide (aa 1–12 of H3) (from UniProt P68431 2-13)", "values": [{"measurement": "Kd", "setting": "[2]", "result": 1.1, "unit": "µM"}]}, {"molecule": "histone H3 1-20 (from UniProt P68431) H3T3phK4me3 peptide", "values": [{"measurement": "binding against the reference", "setting": "BPTF PHD finger [3]; sites T3", "result": "weaker"}, {"measurement": "binding against the reference", "setting": "DIDO PHD finger [4]; sites T3", "result": "weaker"}, {"measurement": "binding against the reference", "setting": "ING1 PHD finger [5]; sites T3", "result": "weaker"}, {"measurement": "binding against the reference", "setting": "PHF8 PHD finger [6]; sites T3", "result": "weaker"}, {"measurement": "binding against the reference", "setting": "Rag2 PHD finger [7]; sites T3", "result": "weaker"}, {"measurement": "binding against the reference", "setting": "Taf3 PHD finger [8]; sites T3", "result": "weaker"}, {"measurement": "binding against the reference", "setting": "BPTF PHD finger [9]", "result": "weaker"}, {"measurement": "binding against the reference", "setting": "DIDO PHD finger [10]", "result": "weaker"}, {"measurement": "binding against the reference", "setting": "ING1 PHD finger [11]", "result": "weaker"}, {"measurement": "binding against the reference", "setting": "[12]", "result": "weaker"}, {"measurement": "binding against the reference", "setting": "PHF8 PHD finger [13]", "result": "weaker"}, {"measurement": "binding against the reference", "setting": "Rag2 PHD finger [14]; sites T3", "result": "weaker"}, {"measurement": "binding against the reference", "setting": "Taf3 PHD finger [15]", "result": "weaker"}]}, {"molecule": "H3T3phK4me3T6ph: triple PTM-containing peptide", "values": [{"measurement": "CSPs / binding to ING1 PHD finger", "setting": "ING1 PHD finger [16]", "result": "markedly reduced"}]}, {"molecule": "H3K4me3T6ph peptide (aa 1–12 of histone H3) (from UniProt P68431 2-13)", "values": [{"measurement": "Kd", "setting": "[2]", "result": 5.5, "unit": "µM"}]}, {"molecule": "histone H3 1-20 (from UniProt P68431) H3K4me3T6ph peptide", "values": [{"measurement": "binding against the reference", "setting": "BPTF PHD finger [3]; sites T6", "result": "weaker"}, {"measurement": "binding against the reference", "setting": "DIDO PHD finger [4]; sites T6", "result": "weaker"}, {"measurement": "binding against the reference", "setting": "ING1 PHD finger [5]; sites T6", "result": "weaker"}, {"measurement": "binding against the reference", "setting": "PHF8 PHD finger [6]; sites T6", "result": "weaker"}, {"measurement": "binding against the reference", "setting": "Rag2 PHD finger [7]; sites T6", "result": "weaker"}, {"measurement": "binding against the reference", "setting": "Taf3 PHD finger [8]; sites T6", "result": "weaker"}, {"measurement": "binding against the reference", "setting": "Rag2 PHD finger [14]; sites T6", "result": "weaker"}]}, {"molecule": "CCCNc1ccc2ncc(-c3ccc4[nH]ncc4c3)n2n1", "note": "[CHR6494]", "values": [{"measurement": "DIDO and ING1 attachment to chromatin", "setting": "RPE-1 cells; 1 μM", "result": "only a portion of these proteins remained attached to chromatin"}, {"measurement": "H3T3ph level in prophase", "setting": "RPE-1 cells; 1 μM", "result": "pronounced reduction of H3T3ph in prophase"}, {"measurement": "DIDO and ING1 localization on chromatin", "setting": "RPE-1 cells; 2 μM", "result": "co-localization of DIDO and ING1 on poorly condensed H3K4me-positive chromatin"}, {"measurement": "completion of mitosis", "setting": "RPE-1 cells; 2 μM", "result": "unable to complete mitosis"}]}, {"molecule": "ART[Lys(Me3)]Q[pT]ARKSTG (peptide, UniProt P68431 2-13, looked up)", "note": "[H3K4me3T6ph peptide (aa 1–12 of histone H3)]", "values": [{"measurement": "fold reduction of binding against H3K4me3", "setting": "[17]", "result": 2, "unit": "fold"}]}, {"molecule": "ART[Lys(Me3)]QTARKSTG (peptide, UniProt P68431 2-13, looked up)", "note": "[H3K4me3 peptide (aa 1–12 of H3)]", "values": [{"measurement": "Kd", "setting": "[17]", "result": 2500, "unit": "nM"}]}]}
